An excerpt weighted towards active compounds, which were near 0.55% of everything screened.
V1R ag counter: counter-screen for oxytocin receptor agonists: human V1a receptor agonists. P37288. CHO-V1R cells, Fluo-8 calcium fluorescence, agonist mode; 0% DMSO, 100% 3 nM vasopressin. activation, % at 3 µM. 320,000 compounds, 0.25% hits;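 active means activation above the mean activation of all tested compounds plus 3 SD, per screening run, cut at about 20% in these data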;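 further: signal is peak over basal fluorescence ratio across a 100 second FLIPR read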
zfTRPN1 agonist: zebrafish TRPN1 (NompC) channel agonism. 220,000 compounds, 0.18% hits. AID 1424. HEK293 zebrafish TRPN1-YFP, Fluo-8 calcium fluorescence; 100% = response to 87 µM carbachol. activation, % at 3 µM;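 active means activation above its plate's cutoff, the mean activation of test wells on that plate plus 3 SD, cut at about 19% in these data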
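Control set: carbachol 87 µM as high control, DMSO as low control; system: HEK293 stable line with zebrafish TRPN1-YFP; read-out: % activation versus carbachol response; detection: intracellular calcium fluorescence with Fluo-8; doses: single test compound dose, 3 µM nominal, 0.3% DMSO; schedule: dye 1 h 37 °C plus 30 min RT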
TRPML3 agonist: agonists of human TRPML3 channel; Q8TDD5; HEK293 TRPML3-YFP, Fluo-8 calcium fluorescence; 100% = the carbachol control signal; activation, % at 3 µM; 220,000 compounds, 0.29% hits; AID 1448;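 active means activation above its plate's cutoff, the mean activation of the plate's test wells plus 3 SD, cut at about 12% in these data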
Target sequence (Q8TDD5 whole entry, looked up): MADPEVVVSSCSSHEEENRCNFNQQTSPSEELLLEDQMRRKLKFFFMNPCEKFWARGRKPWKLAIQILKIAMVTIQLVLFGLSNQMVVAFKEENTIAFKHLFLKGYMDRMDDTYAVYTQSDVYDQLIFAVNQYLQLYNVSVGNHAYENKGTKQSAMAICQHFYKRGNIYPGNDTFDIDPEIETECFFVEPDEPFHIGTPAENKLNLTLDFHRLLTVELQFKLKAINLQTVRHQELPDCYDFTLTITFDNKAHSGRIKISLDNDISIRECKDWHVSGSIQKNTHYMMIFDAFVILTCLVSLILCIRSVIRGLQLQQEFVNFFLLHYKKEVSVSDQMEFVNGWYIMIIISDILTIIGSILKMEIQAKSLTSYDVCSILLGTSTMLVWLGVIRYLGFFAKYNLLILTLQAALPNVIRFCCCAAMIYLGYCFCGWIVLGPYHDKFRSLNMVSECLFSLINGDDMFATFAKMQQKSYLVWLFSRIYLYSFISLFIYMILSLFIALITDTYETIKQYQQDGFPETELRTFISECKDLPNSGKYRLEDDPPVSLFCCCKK
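system = HEK293 cells stably carrying human TRPML3-YFP | doses = one concentration, 3 µM nominal, 0.3% DMSO | timing = dye loading 1 h 37 °C then 30 min ambient, 125 s read | detection = Fluo-8 calcium dye fluorescence, ex 470-495, em 515-575 nm | benchmarks = high control carbachol 87 µM, low control DMSO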
OXTR potentiator: potentiates the human oxytocin receptor response; P30559; CHO-OTR cells, Fluo-8 calcium fluorescence, potentiator mode; 0% = oxytocin EC15, 100% = EC100; activation, % at 3 µM; 320,000 compounds, 0.061% hits;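 active means activation above that plate's cutoff, the mean activation of tested compounds plus 3 SD, cut at about 6.6% in these data, passing the limit was not always enough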
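Material: human OTR in CHO cells. Compound: 3.0 µM, one dose. Timing: compound 6 min at room temperature before oxytocin, 100 s read. Evaluation: % activation of max/min ratio relative to oxytocin controls. Replication: single well per compound, singlicate. Signal: Fluo-8 calcium dye fluorescence.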
OXTR ag: agonists of human oxytocin receptor. 320,000 compounds, 0.32% hits. activation, % at 3 µM. AID 2435. CHO-OTR cells, Fluo-8 calcium fluorescence; normalized: DMSO 0%, oxytocin 100%;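 active means activation above the mean of all tested compounds plus 3 SD, cutoff set per screening run, cut at about 20% in these data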;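 further: peak over basal fluorescence ratio from a 100 s FLIPR kinetic read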
OXTR agonist cf: confirmation of human oxytocin receptor agonists. shares compounds with OXTR ag. CHO-OTR cells, Fluo-8 calcium fluorescence, agonist. activation, % at 3 µM. 390 compounds, 20% hits. AID 434963;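 active means mean activation above about 20% derived from the earlier single-dose screen, limit read from the data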;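 further: peak over minimum fluorescence ratio per well during a 100 second FLIPR read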
V1R ag counter 3x: activates V1a receptor in oxytocin agonist counter-screen; 390 compounds, 10% hits; shares compounds with OXTR ag; CHO-V1R cells, Fluo-8 calcium fluorescence; AID 434991; activation, % at 3 µM;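 active means mean activation over triplicate exceeds the hit threshold set in the earlier primary screen, cut at about 20% in these data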;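 further: peak over basal fluorescence ratio within a 100 second read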
OXTR pot cf: human OXTR potentiation, confirmation. shares compounds with OXTR potentiator. CHO-OTR cells, Fluo-8 calcium fluorescence; scaled from low-dose to maximal oxytocin. activation, % at 3 µM. 180 tested, under 10 active. AID 434985;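 active means mean percent activation over triplicates above a cutoff set from solvent-only control plates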;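 further: compounds tested in the presence of an EC15 dose of oxytocin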
Of the large screens only hits and unclear results are named; the others gave an inactive call (follow-up assays come after a bar, where shown).

Oc1ccc(Cl)cc1/C=N/c1nccs1	none
CC1=C(C(N)=O)C(c2ccc(Br)cc2)n2nc(CCCO)nc2N1 (configuration not stated)	none (no result: zfTRPN1 agonist, TRPML3 agonist)
CCN1C(=O)/C(=C/c2ccc(OC)c(OC)c2)N=C1SCC(=O)NCc1ccco1	none
CS(=O)(=O)c1ccc(Cl)c(NC(=O)c2cccc(-n3cnnn3)c2)c1	none (no result: zfTRPN1 agonist, TRPML3 agonist)
COc1ccc(S(=O)(=O)N(n2c(C)nnc2-n2nc(C)cc2C)S(=O)(=O)c2ccc(OC)cc2)cc1	OXTR ag 21 | OXTR agonist cf inactive | V1R ag counter 3x inactive
CCOC(=O)CN1C(=O)S/C(=C/c2ccc3c(c2)n(C)c(=O)n3C)C1=O	none
CCN(CC)S(=O)(=O)c1ccc(C)c(NC(=O)c2cc(C)oc2C)c1	OXTR potentiator 13 | OXTR pot cf inactive
O=C(N/N=C/c1cn(-c2ccccc2)nc1-c1ccccc1)c1ccco1	OXTR potentiator 9.9 | OXTR pot cf inactive
CCCN(CCC)CCNC(=O)CCC(=O)Nc1ccc2nc(N3CCN(C)CC3)cc(C)c2c1	OXTR potentiator 12.3 | OXTR pot cf inactive
COc1ccc(C(=O)NNC(=O)c2ccc(F)c(S(=O)(=O)N3CCOCC3)c2)cc1	OXTR potentiator 14 (no result: zfTRPN1 agonist, TRPML3 agonist) | OXTR pot cf inactive
Cc1ccc(C)c(NC(=O)CCN2C(=O)C3CC=CCC3C2=O)c1 (configuration not stated)	OXTR potentiator 14.6 (no result: zfTRPN1 agonist, TRPML3 agonist) | OXTR pot cf inactive
O=c1cc(-c2c(F)c(F)c(F)c(F)c2F)oc2c(F)c(F)c(F)c(F)c12	OXTR potentiator 19.2 | OXTR pot cf 11.0
CCOC(=O)Cn1c(=N)n(CCOc2ccc(OC)cc2)c2ccccc21	OXTR ag 39.2 | OXTR agonist cf inactive | V1R ag counter 3x inactive
COc1ccc(OCC(O)Cn2c(=N)n(Cc3ccccc3)c3ccccc32)cc1 (configuration not stated)	none
COC1=CC(=O)[C@@]2([C@@H]1O)[C@@H](Cl)C[C@]13C(OC)=C(OC)C(=O)C[C@]21CCN3C	none (no result: zfTRPN1 agonist, TRPML3 agonist)
CCc1ccc(Nc2cc(=O)n(C3CCCCC3)c(=O)[nH]2)cc1	OXTR ag 25 | OXTR agonist cf 33 | V1R ag counter 3x 30
CN(c1ccc(C(=O)N2CCCCC2)cc1)S(=O)(=O)c1ccccc1	OXTR ag 20.9 | OXTR agonist cf inactive | V1R ag counter 3x inactive
CC1CCN(S(=O)(=O)c2cnc[nH]2)CC1	OXTR potentiator 8.5 (no result: zfTRPN1 agonist, TRPML3 agonist) | OXTR pot cf inactive
CC(=O)NC1=NN(C(C)=O)C(C)(CCS(=O)(=O)c2ccc(Br)cc2)S1 (configuration not stated)	OXTR potentiator 13 | OXTR pot cf inactive
Cc1cc(S(=O)(=O)NCc2ccncc2)c(C)cc1Br	none (no result: zfTRPN1 agonist, TRPML3 agonist)
O=C(/C=C/c1ccc([N+](=O)[O-])cc1)c1cccnc1	OXTR potentiator 13.0 | OXTR pot cf inactive
O=C(CN1CCN(S(=O)(=O)c2cccc(F)c2)CC1)Nc1ccnn1C1CCCC1	none (no result: zfTRPN1 agonist, TRPML3 agonist)
Cc1cc(SCC(=O)OCC(=O)N(C)C2CCS(=O)(=O)C2)c(C)cc1Br (configuration not stated)	OXTR ag 21 (no result: zfTRPN1 agonist, TRPML3 agonist) | OXTR agonist cf inactive | V1R ag counter 3x inactive
Cc1c(C)n(C)c2ccc(C(=O)Nc3cccc4ccccc34)cc12	none
COc1cc(OC)c(/C=C2\SC(=O)N(CC(=O)Nc3ccccc3F)C2=O)c(OC)c1	none (no result: zfTRPN1 agonist, TRPML3 agonist)
COc1ccccc1OCC(=O)Nc1ccncc1	none (no result: zfTRPN1 agonist, TRPML3 agonist)
C[C@H](CO)N1C[C@H](C)[C@@H](CN(C)C(=O)Nc2ccc(C(F)(F)F)cc2)Oc2c(cccc2N(C)C)C1=O	OXTR potentiator 12 (no result: zfTRPN1 agonist, TRPML3 agonist) | OXTR pot cf inactive
Nc1nccnc1C(=O)OCC(=O)NNC(=O)c1ccccc1	none (no result: zfTRPN1 agonist, TRPML3 agonist)
CCOC(=O)N1CCC(NC(=O)C2CCN(S(=O)(=O)c3cccc4cccnc34)CC2)CC1	none
CC[n+]1c(/C=C(\C)OC)sc2ccccc21	none (no result: V1R ag counter, OXTR potentiator, OXTR ag)
CCN(C[C@H]1N[C@@](CC)(C(=O)OC)[C@H]2C(=O)N(Cc3ccccc3)C(=O)[C@@H]12)S(=O)(=O)c1ccc(C(C)(C)C)cc1	none (no result: zfTRPN1 agonist, TRPML3 agonist)

High-throughput results deposited in PubChem by The Scripps Research Institute Molecular Screening Center.
